Source: PMC6118327 (Biochimica et biophysica acta. Biomembranes, 2017)
Positions count from the first letter of the chain named. Several values for one entry are separate records, joined by “and”; a condition that tells them apart may be missing. Identical values can stand only once.

Key:
Type in all cases: biochemical
[1] = molecular target: T1, mUCP3R84Q (Mus musculus, UniProt P56501, R84Q); test: Relative conductance of UCP3 mutant in planar bilayer membranes; details: 3 mM ammonium-phosphate-dibasic; 15 mol% AA
T1 sequence (P56501 1-308 R84Q): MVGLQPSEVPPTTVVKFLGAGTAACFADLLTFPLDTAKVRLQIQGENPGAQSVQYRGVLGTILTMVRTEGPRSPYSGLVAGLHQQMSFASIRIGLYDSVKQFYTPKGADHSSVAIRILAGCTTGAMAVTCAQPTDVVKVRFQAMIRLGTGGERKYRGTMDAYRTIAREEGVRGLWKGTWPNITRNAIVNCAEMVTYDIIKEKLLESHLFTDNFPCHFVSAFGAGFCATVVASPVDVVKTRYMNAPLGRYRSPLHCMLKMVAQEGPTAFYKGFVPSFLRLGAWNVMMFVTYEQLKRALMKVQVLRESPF
Outline: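 Arginine point mutants made by site-directed mutagenesis, expressed in E. coli Rosetta and reconstituted like wild type. Planar DOPC/DOPE/CL (45:45:10) bilayers carried 15 mol% AA; buffer pH 7.35, 32°C. Relative conductance compared with wild type after nucleotide addition: UCP1 mutants 5 mM ATP, ADP or AMP; UCP3 mutant 2 mM ATP, 4 mM ADP or 8 mM AMP. Mean ± SD, ≥3 experiments.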

[2] = molecular target: T2, mUCP3 (Mus musculus, UniProt P56501); details: 15 mol% AA
T2 sequence (P56501 1-308): T1 sequence (P56501 1-308 R84Q) with Q84R
Outline: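 Recombinant mouse protein reconstituted into DOPC/DOPE/CL (45:45:10) liposomes. Bilayers formed at 1.5 mg/ml lipid, 6 μg protein/mg lipid, AA 10 or 15 mol%. Run in 50 mM Na₂SO₄/10 mM MES/10 mM Tris/0.6 mM EGTA, pH 7.35, 32°C. I/V recorded −50 to +50 mV, including with 2 mM ATP. G from linear fit at 0 mV gives relative conductance. IC50 and maximum inhibition come from a four-parameter logistic fit. AA-dependence tested at 1 mM ATP, 2 mM ADP, 5 mM AMP. Mean ± SD, ≥3 experiments.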

[3] = molecular target: T3, mUCP1 (Mus musculus, UniProt P12242); details: 15 mol% AA, curve fitting
T3 sequence (P12242 1-307): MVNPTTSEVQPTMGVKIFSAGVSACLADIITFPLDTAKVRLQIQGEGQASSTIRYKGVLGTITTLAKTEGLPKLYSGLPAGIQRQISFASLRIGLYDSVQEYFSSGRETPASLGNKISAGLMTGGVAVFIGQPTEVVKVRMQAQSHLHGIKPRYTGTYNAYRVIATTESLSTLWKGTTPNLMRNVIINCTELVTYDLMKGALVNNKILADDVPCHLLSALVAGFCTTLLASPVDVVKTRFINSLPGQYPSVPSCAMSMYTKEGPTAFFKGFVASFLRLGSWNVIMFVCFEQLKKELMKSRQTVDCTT
Outline: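 Inclusion-body mouse protein reconstituted into DOPC/DOPE/CL (45:45:10) proteoliposomes. Planar bilayers made at 1.5 mg/ml lipid, AA 10 or 15 mol% in the lipid solution, sulfate/MES/Tris/EGTA buffer pH 7.35, 32°C. I/V swept −50 to +50 mV; G at zero voltage from linear fit, normalised to AA-only and UCP+AA membranes. Titrations of nucleotides or phosphate fitted by four-parameter logistic for IC50 and maximum inhibition. AA comparison used 1 mM ATP, 2 mM ADP, 2 mM AMP. Mean ± SD, ≥3 experiments.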

[4] = molecular target: T4, mUCP3 R184T (Mus musculus, UniProt P56501, R184T); test: Relative conductance of UCP3 mutant in planar bilayer membranes; details: 3 mM ammonium-phosphate-dibasic; 15 mol% AA
T4 sequence (P56501 1-308 R184T): T1 sequence (P56501 1-308 R84Q) with Q84R, R184T

[5] = molecular target: T5, mUCP3 R278L (Mus musculus, UniProt P56501, R278L); test: as above; details: 3 mM ammonium-phosphate-dibasic; 15 mol% AA
T5 sequence (P56501 1-308 R278L): T1 sequence (P56501 1-308 R84Q) with Q84R, R278L

- maximum inhibition of mUCP3 by Pi ([2]; curve fitting): ~ 60%
- extent of inhibition at high inhibitor concentration ([2]; DOPC/DOPE/CL membranes, pH 7.35, 32°C): only partial inhibition
- IC50 ([2]; read-out: IC50 of Pi inhibition, curve fitting): ~1000 µM and 1000 µM
- IC50 of mUCP1 inhibition by Pi compared with mUCP3 [3]: similar
- maximum inhibition of mUCP1 by Pi compared with mUCP3 [3]: similar
SMILES: O=P(O)(O)O [Pi, inorganic phosphate]
- effect of mutation on inhibition by phosphate [1]: none of the arginine mutations had any effect
- effect of mutation on inhibition by phosphate [4]: none of the arginine mutations had any effect
- effect of mutation on inhibition by phosphate [5]: none of the arginine mutations had any effect
